Converted amounts (≈) assume the structure as drawn.
How the values were obtained:
Serratia marcescens = experiment: In vitro minimum inhibitory concentration for Serratia marcescens (ATCC-27117) by agar dilution method; assay type: functional; conditions: Serratia marcescens; read-out: MIC
Method in brief: (§1)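 Two-fold serial dilutions of each compound dispersed in Mueller-Hinton agar; plates spot-inoculated with 2 μL of standard test strain at 10^7 CFU/mL, incubated 37 °C for 20 h; MIC read as lowest concentration inhibiting growth.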

[1] = test system: Staphylococcus epidermidis; experiment: In vitro minimum inhibitory concentration for Staphylococcus epidermidis (ATCC-12228) by agar dilution method; assay type: functional; conditions: Staphylococcus epidermidis; read-out: MIC; method in brief: as §1
Escherichia coli = experiment: In vitro minimum inhibitory concentration for Escherichia coli (ATCC-10536) by agar dilution method; assay type: functional; conditions: Escherichia coli; read-out: MIC; method in brief: as §1
Proteus vulgaris = experiment: In vitro minimum inhibitory concentration for Proteus vulgaris (ATCC-6059) by agar dilution method; assay type: functional; conditions: Proteus vulgaris; read-out: MIC; method in brief: as §1
Klebsiella aerogenes = experiment: In vitro minimum inhibitory concentration for Enterobacter aerogenes (ATCC-29751) by agar dilution method; assay type: functional; conditions: Klebsiella aerogenes; read-out: MIC; method in brief: as §1
Staphylococcus aureus = experiment: In vitro minimum inhibitory concentration for Staphylococcus aureus (ATCC 6538p) by agar dilution method; assay type: functional; conditions: Staphylococcus aureus, ATCC 6538p; read-out: MIC; method in brief: as §1
Pseudomonas aeruginosa [2] = experiment: In vitro minimum inhibitory concentration for Pseudomonas aeruginosa (ATCC 10145) by agar dilution method; assay type: functional; method in brief: as §1
Pseudomonas aeruginosa [3] = experiment: In vitro minimum inhibitory concentration for Pseudomonas aeruginosa (ATCC-27853) by agar dilution method; assay type: functional; conditions: Pseudomonas aeruginosa; read-out: MIC; method in brief: as §1
Enterobacter cloacae = experiment: In vitro minimum inhibitory concentration for Enterobacter cloacae (ATCC-27508) by agar dilution method; assay type: functional; conditions: Enterobacter cloacae; read-out: MIC; method in brief: as §1
Salmonella typhimurium = experiment: In vitro minimum inhibitory concentration for Salmonella Typhimurium (ATCC-14028) by agar dilution method; assay type: functional, Salmonella enterica subsp. enterica serovar Typhimurium; conditions: Salmonella enterica; read-out: MIC; method in brief: as §1
Klebsiella pneumoniae = experiment: In vitro minimum inhibitory concentration for Klebsiella pneumoniae (ATCC-10031) by agar dilution method; assay type: functional; conditions: Klebsiella pneumoniae; read-out: MIC
Citrobacter freundii = experiment: In vitro minimum inhibitory concentration for Citrobacter freundii (ATCC-8090) by agar dilution method; assay type: functional; conditions: Citrobacter freundii; read-out: MIC; method in brief: as §1

| Compound | MIC (Serratia marcescens) | MIC [1] | MIC (Escherichia coli) | MIC (Proteus vulgaris) | MIC (Klebsiella aerogenes) | MIC (Staphylococcus aureus) | MIC (Pseudomonas aeruginosa [2]) | MIC (Pseudomonas aeruginosa [3]) | MIC (Enterobacter cloacae) | MIC (Salmonella typhimurium) | MIC (Klebsiella pneumoniae) | MIC (Citrobacter freundii) |
| --- | --- | --- | --- | --- | --- | --- | --- | --- | --- | --- | --- | --- |
| CC(C)(O/N=C(\C(=O)NC1C(=O)N2C(C(=O)O)=C(CSc3nc(N)cc(N)n3)CSC12)c1cnc(N)s1)C(=O)O (configuration not stated) | 0.5 µg/mL (≈ 0.82 µM) | 8 µg/mL (≈ 13.1 µM) | 0.25 µg/mL (≈ 0.41 µM) | 0.031 µg/mL (≈ 0.0508 µM) | 2 µg/mL (≈ 3.28 µM) | 32 µg/mL (≈ 52.5 µM) | 4 µg/mL (≈ 6.56 µM) | 2 µg/mL (≈ 3.28 µM) | 0.25 µg/mL (≈ 0.41 µM) | 0.5 µg/mL (≈ 0.82 µM) | 0.25 µg/mL (≈ 0.41 µM) | 1 µg/mL (≈ 1.64 µM) |
| CCCC[n+]1c(N)cc(N)nc1SCC1=C(C(=O)[O-])N2C(=O)C(NC(=O)/C(=N\OC(C)(C)C(=O)O)c3cnc(N)s3)C2SC1 (configuration not stated) | 0.5 µg/mL (≈ 0.751 µM) | 1 µg/mL (≈ 1.5 µM) | 0.13 µg/mL (≈ 0.195 µM) | 0.25 µg/mL (≈ 0.375 µM) | 1 µg/mL (≈ 1.5 µM) | 2 µg/mL (≈ 3 µM) | 4 µg/mL (≈ 6.01 µM) | 4 µg/mL (≈ 6.01 µM) | 0.03 µg/mL (≈ 0.0451 µM) | 0.5 µg/mL (≈ 0.751 µM) | 0.06 µg/mL (≈ 0.0901 µM) | 0.13 µg/mL (≈ 0.195 µM) |
| C/C=C/[n+]1c(N)cc(N)nc1SCC1=C(C(=O)[O-])N2C(=O)C(NC(=O)/C(=N\OC(C)(C)C(=O)O)c3cnc(N)s3)C2SC1 (configuration not stated) | 0.13 µg/mL (≈ 0.2 µM) | 2 µg/mL (≈ 3.08 µM) | 0.13 µg/mL (≈ 0.2 µM) | 0.06 µg/mL (≈ 0.0923 µM) | 2 µg/mL (≈ 3.08 µM) | 4 µg/mL (≈ 6.16 µM) | 2 µg/mL (≈ 3.08 µM) | 2 µg/mL (≈ 3.08 µM) | 0.03 µg/mL (≈ 0.0462 µM) | 0.25 µg/mL (≈ 0.385 µM) | 0.06 µg/mL (≈ 0.0923 µM) | 0.13 µg/mL (≈ 0.2 µM) |
| Cc1c(N)nc(SCC2=C(C(=O)[O-])N3C(=O)C(NC(=O)/C(=N\OC(C)(C)C(=O)O)c4cnc(N)s4)C3SC2)[n+]2nc(C)n(C)c12 (configuration not stated) | 0.5 µg/mL (≈ 0.739 µM) | 2 µg/mL (≈ 2.96 µM) | 0.25 µg/mL (≈ 0.369 µM) | 0.13 µg/mL (≈ 0.192 µM) | 1 µg/mL (≈ 1.48 µM) | 8 µg/mL (≈ 11.8 µM) | 8 µg/mL (≈ 11.8 µM) | 4 µg/mL (≈ 5.91 µM) | 0.03 µg/mL (≈ 0.0443 µM) | 0.25 µg/mL (≈ 0.369 µM) | 0.13 µg/mL (≈ 0.192 µM) | 0.13 µg/mL (≈ 0.192 µM) |
| CC(C)(O/N=C(\C(=O)NC1C(=O)N2C(C(=O)[O-])=C(CSc3nc(N)cc[n+]3N)CSC12)c1cnc(N)s1)C(=O)O (configuration not stated) | 0.13 µg/mL (≈ 0.213 µM) | 2 µg/mL (≈ 3.28 µM) | 0.06 µg/mL (≈ 0.0984 µM) | 0.03 µg/mL (≈ 0.0492 µM) | 0.5 µg/mL (≈ 0.82 µM) | 8 µg/mL (≈ 13.1 µM) | 2 µg/mL (≈ 3.28 µM) | 1 µg/mL (≈ 1.64 µM) | 0.02 µg/mL (≈ 0.0328 µM) | 0.13 µg/mL (≈ 0.213 µM) | 0.03 µg/mL (≈ 0.0492 µM) | 0.03 µg/mL (≈ 0.0492 µM) |
| C[n+]1c(O)cc(O)nc1SCC1=C(C(=O)[O-])N2C(=O)C(NC(=O)/C(=N\OC(C)(C)C(=O)O)c3cnc(N)s3)C2SC1 (configuration not stated) | 16 µg/mL (≈ 25.6 µM) | > 128 µg/mL | 4 µg/mL (≈ 6.39 µM) | 0.5 µg/mL (≈ 0.799 µM) | 16 µg/mL (≈ 25.6 µM) | > 128 µg/mL | 32 µg/mL (≈ 51.1 µM) | 16 µg/mL (≈ 25.6 µM) | 1 µg/mL (≈ 1.6 µM) | 16 µg/mL (≈ 25.6 µM) | 2 µg/mL (≈ 3.2 µM) | 4 µg/mL (≈ 6.39 µM) |
